Blank lines part the entries; values can stand above or below the compound they belong to. Calls of active or inactive are those of the source. The rule behind the calls is not given here.
Assays:
[1] = test system: Z-138; assay: Induction of cell cycle arrest in human Z138 cells assessed as increase in sub-2n cell population measured upto 1000 nM measured for 5 days by propidium iodide staining based flow cytometric analysis; type: functional; conditions: time 5.0 day
[2] = test system: MCL; assay: Induction of cell cycle arrest in human MCL cells assessed as increase in 2n cell population measured upto 5000 nM measured for 3 days by propidium iodide staining based flow cytometric analysis; type: functional; conditions: time 3.0 day
[3] = test system: MCF7; assay: Induction of cell cycle arrest in human MCF7 cells assessed as increase in 2n cell population measured upto 5000 nM measured for 2 to 7 days by propidium iodide staining based flow cytometric analysis; type: functional; conditions: time 2-7 day
[4] = test system: MDA-MB-468; assay: Induction of cell cycle arrest in human MDA-MB-468 cells assessed as decrease in 2n cell population measured upto 5000 nM measured for 2 to 7 days by propidium iodide staining based flow cytometric analysis; type: functional; conditions: time 2-7 day
[5] = test system: Z-138; assay: Induction of apoptosis in human Z138 cells assessed as dead cells incubated for 6 days by annexin-V/FITC propidium iodide staining based flow cytometry analysis; type: functional, cell-based; conditions: dose 200.0 nM, time 6.0 day
[6] = test system: Z-138; assay: Antitumor activity against human Z138 cells xenografted in po dosed mouse measured for 21 days; type: functional, organism-based; conditions: dose lower […], dose upper 200.0 mg/kg, time 21.0 day
[7] = test system: JEG-3; assay: Antiproliferative activity against human JEG-3 cells assessed as cell growth inhibition incubated for 10 days; type: functional; conditions: JEG-3, 240 h, time 10 day
Procedure, shortened: (§1)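 Eurofins-panel 10-day assay in 384-well plates. Cells grown in RPMI-1640 with 10% FBS, 2 mM L-alanyl-L-glutamine and 1mM Na pyruvate, or a special medium, at 37°C in 5% CO₂. Compound added 24 h after seeding, 10-point 3.16-fold series in 0.1% DMSO. Medium replaced and compound re-dosed at 168 h. Nuclei fixed and stained after 240 h, then imaged to give a relative cell count. gIC50 is the concentration giving growth midway between untreated and time-zero counts, from a 4-parameter fit.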

[8] = test system: LS174T; assay: Antiproliferative activity against human LS174T cells assessed as cell growth inhibition incubated for 10 days; type: functional; conditions: 240 h, time 10 day
[9] = test system: SW480; assay: Antiproliferative activity against human SW480 cells assessed as cell growth inhibition incubated for 10 days; type: functional; conditions: SW480, 240 h, time 10 day
[10] = test system: HCT-116; assay: Antiproliferative activity against human HCT-116 cells assessed as cell growth inhibition incubated for 10 days; type: functional; conditions: HCT-116, 240 h, time 10 day
Procedure, shortened: (§2)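 Outsourced panel run in 384-well plates. Cells were grown in RPMI-1640/10% FBS or a special medium at 37°C, 5% CO2. Compound was added 24 h after seeding as a 10-point, 3.16-fold series in 0.1% DMSO. Medium was refreshed and cells re-dosed at 168 h, with a time-zero plate kept. At 240 h cells were fixed, nuclei stained and imaged. gIC50 is growth midway between untreated and time zero, from a 4-parameter fit.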

[11] = test system: COLO 205; assay: Antiproliferative activity against human COLO 205 cells assessed as cell growth inhibition incubated for 10 days; type: functional; conditions: COLO 205, 240 h, time 10 day
Procedure, shortened: (§3)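 Cells kept in RPMI-1640 with 10% FBS, 2 mM L-alanyl-L-glutamine and 1 mM Na pyruvate (or a special medium) at 37°C, 5% CO2. Compound added 24 h after seeding, 10 concentrations in 3.16-fold dilution, 0.1% DMSO final. Medium replaced and cells re-dosed at 168 h; 240 h incubation. Nuclei fixed, dye-stained and imaged. gIC50 = growth midway between untreated and time-zero cell counts, from a 4-parameter fit.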

[12] = test system: KATO III stomach cancer cell line; assay: Antiproliferative activity against human KATO III stomach cancer cell line assessed as cell growth inhibition incubated for 10 days; type: functional; conditions: 240 h, time 10 day; procedure, shortened: as §1
[13] = test system: SNB-19; assay: Antiproliferative activity against human SNB-19 cells assessed as cell growth inhibition incubated for 10 days; type: functional; conditions: SNB-19, 240 h, time 10 day
[14] = test system: SW1463; assay: Antiproliferative activity against human SW1463 cells assessed as cell growth inhibition incubated for 10 days; type: functional; conditions: SW1463, 240 h, time 10 day
[15] = test system: ACHN; assay: Antiproliferative activity against human ACHN cells assessed as cell growth inhibition incubated for 10 days; type: functional; conditions: 240 h, time 10 day; procedure, shortened: as §3
[16] = test system: SNU-423; assay: Antiproliferative activity against human SNU-423 cells assessed as cell growth inhibition incubated for 10 days; type: functional; conditions: SNU-423, 240 h, time 10 day
[17] = test system: Hs 294T; assay: Antiproliferative activity against human Hs294T cells assessed as cell growth inhibition incubated for 10 days; type: functional; conditions: 240 h, time 10 day
Procedure, shortened: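 Eurofins panel, 384-well. Cells kept in RPMI-1640 with 10% FBS, 2 mM L-alanyl-L-glutamine and 1 mM Na pyruvate, or in a special medium, at 37°C under 5% CO2. Compound added 24 h after seeding as 10 concentrations in 3.16-fold steps, 0.1% DMSO final. Medium replaced and compound re-dosed at 168 h. After 240 h, cells fixed and nuclei stained for imaging. gIC50 = growth midway between untreated cells and time-zero count.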

[18] = test system: RPMI-7951; assay: Antiproliferative activity against human RPMI-7951 cells assessed as cell growth inhibition incubated for 10 days; type: functional; conditions: RPMI-7951, 240 h, time 10 day
[19] = test system: BE(2)-C; assay: Antiproliferative activity against human BE2C cells assessed as cell growth inhibition incubated for 10 days; type: functional; conditions: 240 h, time 10 day; procedure, shortened: as §3
[20] = test system: NCI-H460; assay: Antiproliferative activity against human NCI-H460 cells assessed as cell growth inhibition incubated for 10 days; type: functional; conditions: NCI-H460, 240 h, time 10 day
[21] = test system: A549; assay: Antiproliferative activity against human A549 cells assessed as cell growth inhibition incubated for 10 days; type: functional; conditions: A549, 240 h, time 10 day; procedure, shortened: as §3
[22] = test system: BXPC-3; assay: Antiproliferative activity against human BXPC-3 cells assessed as cell growth inhibition incubated for 10 days; type: functional; conditions: BXPC-3, 240 h, time 10 day; procedure, shortened: as §3
[23] = test system: Capan-2; assay: Antiproliferative activity against human Capan-2 cells assessed as cell growth inhibition incubated for 10 days; type: functional; conditions: Capan-2, 240 h, time 10 day; procedure, shortened: as §2
[24] = test system: HuP-T4; assay: Antiproliferative activity against human HuP-T4 cells assessed as cell growth inhibition incubated for 10 days; type: functional; conditions: HuP-T4, 240 h, time 10 day
Procedure, shortened: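 Cells grown at 37°C under 5% CO2 in RPMI-1640 with 10% FBS, 2 mM L-alanyl-L-glutamine and 1 mM pyruvate (or a special medium), then seeded in 384-well plates. Compound was added 24 h later as a 10-point, 3.16-fold series in 0.1% DMSO final. Medium was replaced and cells re-dosed at 168 h; 240 h total. Nuclear-dye imaging gave cell counts, with a time-zero plate. gIC50 is growth halfway to time zero, from a 4-parameter fit.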

[25] = test system: SHP77; assay: Antiproliferative activity against human SHP77 cells assessed as cell growth inhibition incubated for 10 days; type: functional; conditions: SHP77, 240 h, time 10 day
[26] = test system: J-RT3-T3-5; assay: Antiproliferative activity against human J-RT3-T3-5 cells assessed as cell growth inhibition incubated for 10 days; type: functional; conditions: J-RT3-T3-5, 240 h, time 10 day; procedure, shortened: as §1
[27] = molecular target: Protein arginine N-methyltransferase 5 (Homo sapiens) (UniProt O14744); assay: Inhibition of PRMT5 in human Z138 cells assessed as effect on snRNP B1 level by measuring fold change by LC-MS/MS analysis relative to control; type: cell-based
Chain of Protein arginine N-methyltransferase 5 (Homo sapiens) (O14744 whole entry): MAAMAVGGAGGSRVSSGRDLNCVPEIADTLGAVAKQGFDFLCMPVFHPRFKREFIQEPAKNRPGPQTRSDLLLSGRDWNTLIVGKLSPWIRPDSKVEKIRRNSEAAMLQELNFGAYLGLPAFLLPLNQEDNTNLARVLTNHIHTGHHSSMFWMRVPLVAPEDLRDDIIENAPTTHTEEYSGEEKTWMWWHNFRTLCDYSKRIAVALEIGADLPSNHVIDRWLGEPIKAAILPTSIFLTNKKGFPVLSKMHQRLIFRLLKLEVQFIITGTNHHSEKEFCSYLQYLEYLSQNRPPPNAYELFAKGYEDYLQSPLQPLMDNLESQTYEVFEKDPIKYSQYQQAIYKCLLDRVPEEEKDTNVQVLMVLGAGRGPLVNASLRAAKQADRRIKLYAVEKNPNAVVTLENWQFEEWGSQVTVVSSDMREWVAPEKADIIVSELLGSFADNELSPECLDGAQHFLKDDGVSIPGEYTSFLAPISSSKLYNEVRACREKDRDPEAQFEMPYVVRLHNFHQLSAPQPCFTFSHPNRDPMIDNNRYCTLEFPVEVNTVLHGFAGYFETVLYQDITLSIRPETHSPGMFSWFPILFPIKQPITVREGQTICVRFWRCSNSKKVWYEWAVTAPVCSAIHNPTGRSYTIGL

Compound: CC(=O)N1CCC(Nc2cc(C(=O)NC[C@H](O)CN3CCc4ccccc4C3)ncn2)CC1 [PEMRAMETOSTAT]
Activity [1]: Active | Activity [2]: Active | Activity [3]: Active | Activity [4]: inactive | Activity [5]: Dose-Dependent Effect | Activity [6]: Dose-Dependent Effect

GI50 [9]: 413 nM | GI50 [10]: 166 nM | GI50 [11]: 10000 nM | GI50 [12]: 16.7 nM | GI50 [14]: 770 nM | GI50 [15]: 38.6 nM | GI50 [16]: 66 nM | GI50 [20]: 224 nM | GI50 [21]: 80.9 nM | GI50 [22]: 160 nM | fold change (FC) [27]: -16.8
Compound: O=C(NC[C@H](O)CN1CCc2ccccc2C1)c1ccnc(NC2CCC2)c1
GI50 [7]: 216 nM | GI50 [8]: 170 nM | GI50 [13]: 223 nM | GI50 [17]: 12.3 nM | GI50 [18]: 44.2 nM | GI50 [19]: 803 nM | GI50 [23]: 69.7 nM | GI50 [24]: 84.9 nM | GI50 [25]: 152 nM | GI50 [26]: 43.2 nM

Source: ChEMBL document CHEMBL5653630, “Activation of the p53-MDM4 regulatory axis defines the anti-tumour response to PRMT5 inhibition through its role in regulating cellular splicing” (Sci Rep, 2018)
